We go through 6 compounds from ChEMBL document CHEMBL3271986, “Studies on vitamin D (calciferol) and its analogues. 10. Side-chain analogues of 25-hydroxyvitamin D3” (J Med Chem, 1977).

Active and inactive are the calls of the source. The rule behind the calls is not given here.

What all share (type): functional, organism-based
Assay [1] has as its system Gallus gallus. The experiment in a line: Induction of intestinal [45Ca2+] absorption in rachitic white leghorn cockerel assessed as radioactivity in serum up to 78 nmol, ip treated 24 hrs prior to testing measured at 24 hrs post treatment. In a few lines: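 Rachitic White Leghorn cockerels (3 weeks rachitogenic low-calcium diet without vitamin D, zero-calcium diet for the last 3 days). Dosed intraperitoneally in 0.2 ml propanediol-ethanol (3/1) 24 h before assay. Under light ether anaesthesia the duodenum was exposed and given 5 μCi 45Ca2+ plus 4 mg carrier 40Ca2+. After 30 min, decapitation; radioactivity counted in 0.2 ml serum. Mean ± SEM, 8-10 birds.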

For assay [2], the system named is Gallus gallus. The assay is described as follows: Induction of bone calcium mobilization in rachitic white leghorn cockerel assessed as Ca2+ level in serum up to 78 nmol, ip treated 24 hrs prior to testing measured at 24 hrs post treatment by atomic absorption spectrometric analysis. In a few lines: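 White Leghorn cockerels reared 3 weeks on a rachitogenic low-calcium diet without vitamin D, then zero-calcium diet for 3 days before assay. Single intraperitoneal dose in 0.2 ml 1,2-propanediol-ethanol (3/1) 24 h before assay; vehicle-only rachitic and vitamin D3 controls. Blood taken after decapitation and allowed to clot. Serum calcium measured by atomic absorption spectrometry on diluted samples. Mean ± SEM, 8-10 birds.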

Assay [3] deals with Gallus gallus. The experiment in a line: Induction of bone calcium mobilization in rachitic white leghorn cockerel assessed as Ca2+ level in serum at 130 nmol, ip measured at 24 hrs by atomic absorption spectrometric analysis. Summed up:
(§1)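 Cockerels raised 3 weeks on rachitogenic low-calcium diet without vitamin D, then zero-calcium diet for 3 days before assay. Compound given ip in 0.2 ml 1,2-propanediol-ethanol (3/1); -D controls received solvent only, +D controls 6.5 nmol vitamin D3 24 h before assay. Serum Ca2+ measured by atomic absorption spectrometry on diluted serum. Mean ± SEM, 8-10 birds.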

Assay [4] relates to Gallus gallus. The experiment in a line: Induction of intestinal [45Ca2+] absorption in rachitic white leghorn cockerel assessed as radioactivity in serum at 130 nmol, ip measured at 24 hrs. Summed up:
(§2)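 Rachitic chicks (3 weeks on low-calcium diet lacking vitamin D, then zero-calcium diet for 3 days) were dosed ip in 0.2 ml propanediol-ethanol (3/1); solvent-only -D controls. At assay, 5 µCi 45Ca2+ plus 4 mg 40Ca2+ carrier was placed into the surgically exposed duodenum under light ether anesthesia. Serum radioactivity (0.2 ml) read 30 min later. Mean ± SEM, 8-10 birds.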

Assay [5] has as its system Gallus gallus. The experiment in a line: Induction of bone calcium mobilization in rachitic white leghorn cockerel assessed as Ca2+ level in serum up to 97.5 nmol, ip measured at 24 hrs by atomic absorption spectrometric analysis relative to control. In a few lines: as §1
For assay [6], the system named is Gallus gallus. The assay is described as follows: Induction of bone calcium mobilization in rachitic white leghorn cockerel assessed as Ca2+ level in serum at 32.5 nmol, ip measured up to 96 hrs by atomic absorption spectrometric analysis relative to control. In a few lines: as §1
Assay [7] relates to Gallus gallus. The assay is described as follows: Induction of intestinal [45Ca2+] absorption in rachitic white leghorn cockerel assessed as radioactivity in serum at 32.5 nmol, ip measured up to 96 hrs relative to control. Summed up:
as §2

The test system of assay [8] is Gallus gallus. The assay is described as follows: Induction of intestinal [45Ca2+] absorption in rachitic white leghorn cockerel assessed as radioactivity in serum up to 97.5 nmol, ip measured at 24 hrs relative to control. Summed up: as §2

Take `C=C1CC[C@H](O)C/C1=C/C=C1\CCC[C@]2(C)[C@@H]([C@H](C)CCCC(C)C)CC[C@@H]12`: the result in the assay on Gallus gallus [1] and with Gallus gallus [2] was Active.

Take `C=C1CC[C@H](O)C/C1=C/C=C1\CCC[C@]2(C)[C@@H]([C@H](C)CCCCC(C)(C)O)CC[C@@H]12`: the result in the assay on Gallus gallus [3], in the assay with Gallus gallus [1], in the assay with Gallus gallus [2] and in the assay on Gallus gallus [4] was Active.

In the case of `C=C1CC[C@H](O)C/C1=C/C=C1\CCC[C@]2(C)[C@@H]([C@H](C)C(C)(C)O)CC[C@@H]12`, the result with Gallus gallus [5], in the assay on Gallus gallus [6], in the assay on Gallus gallus [7] and in the assay with Gallus gallus [8] was inactive.

Take `C=C1CC[C@H](O)C/C1=C/C=C1\CCC[C@]2(C)[C@@H](C(C)(C)O)CC[C@@H]12`: the outcome in the assay on Gallus gallus [5], in the assay with Gallus gallus [6], with Gallus gallus [7] and in the assay on Gallus gallus [8] was inactive.

As to `C=C1CC[C@H](O)C/C1=C/C=C1\CCC[C@]2(C)[C@@H]([C@H](C)CC(C)(C)O)CC[C@@H]12`, the outcome with Gallus gallus [5], in the assay with Gallus gallus [6], with Gallus gallus [7] and in the assay on Gallus gallus [8] was inactive.

For `C=C1CC[C@H](O)C/C1=C/C=C1\CCC[C@]2(C)[C@@H]([C@H](C)CCC(C)(C)O)CC[C@@H]12`, the result in the assay with Gallus gallus [5], with Gallus gallus [6], in the assay with Gallus gallus [7] and in the assay on Gallus gallus [8] was inactive.
